Holding throughout (format): functional
Assay [1] deals with Escherichia coli. Briefly: In vitro antibacterial activity was measured on gram negative bacteria Escherichia coli J3272 tet-C(efflux resistance) cell lines.
The subject of assay [2] is Escherichia coli. Briefly: In vitro antibacterial activity was measured on gram negative bacteria Escherichia coli UBMS 88-1 tet-B(efflux resistance) cell lines.
Assay [3] has as its system Escherichia coli. Briefly: In vitro antibacterial activity was measured on gram negative bacteria Escherichia coli UBMS 90-5 sensitive cell lines. The gist of the method: (§1)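 MIC by agar dilution on Mueller-Hinton II agar; inoculum (1–5) × 10^5 CFU/mL; antibiotic range 32–0.004 μg/mL; plates incubated 18 h at 35 °C in forced-air incubator. MIC taken as lowest concentration inhibiting growth. Tetracycline, minocycline and doxycycline run as standards in each assay.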

For assay [4], the system named is Escherichia coli. Briefly: In vitro antibacterial activity was measured on gram negative bacteria Escherichia coli UBMS 90-4 tet-M (ribosomal protection) cell lines. The gist of the method:
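Agar dilution MIC on Mueller-Hinton II agar. Inoculum (1–5) × 10^5 CFU/mL, drug range 32–0.004 μg/mL. Plates incubated 18 h at 35 °C in a forced-air incubator. MIC is the lowest concentration that inhibits growth. The strain panel covered tetracycline-sensitive and -resistant strains. Tetracycline, minocycline and doxycycline were run as standards in each assay.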

Assay [5] concerns Staphylococcus aureus. Briefly: In vitro antibacterial activity was measured on gram positive bacteria Staphylococcus aureus smith cell lines. Put shortly: as §1
The test system of assay [6] is Escherichia coli. Description: In vitro antibacterial activity was measured on gram negative bacteria Escherichia coli PRP-1 tet-a(efflux resistance) cell lines.
The subject of assay [7] is Staphylococcus aureus. Briefly: In vitro antibacterial activity was measured on gram positive bacteria Staphylococcus aureus UBMS 88-7 tet-k(efflux resistance) cell lines.
Assay [8] concerns Staphylococcus aureus. Briefly: In vitro antibacterial activity was measured on gram positive bacteria Staphylococcus aureus UBMS 90-1 tet-M (ribosomal protection) cell lines. The gist of the method:
as §1

The subject of assay [9] is Staphylococcus aureus. Briefly: In vitro antibacterial activity was measured on gram positive bacteria Staphylococcus aureus UBMS 90-3 sensitive cell lines. Put shortly: as §1

Data on eight compounds can be found in ChEMBL document CHEMBL1127343, “"Glycylcyclines". 3. 9-Aminodoxycyclinecarboxamides” (1994).

Converted amounts (≈) assume the structure as drawn. Where only a bound is given, the exact number is not on record here.

`C[C@H](N)C(=O)Nc1ccc2c(c1O)C(=O)C1=C(O)[C@]3(O)C(O)=C(C(N)=O)C(=O)[C@@H](N(C)C)C3[C@@H](O)C1[C@H]2C` (some centres not stated): the MIC in the assay on Escherichia coli [1] was above 32 µg/mL; against Escherichia coli [2] it was 16 µg/mL (≈ 30.2 µM); with Escherichia coli [3], 8 µg/mL (≈ 15.1 µM); in the assay with Escherichia coli [4], 8 µg/mL (≈ 15.1 µM); against Staphylococcus aureus [5], 2 µg/mL (≈ 3.77 µM); in the assay on Escherichia coli [6], above 32 µg/mL. Besides, the MIC in the assay with Staphylococcus aureus [7] is above 32 µg/mL; against Staphylococcus aureus [8], 8 µg/mL (≈ 15.1 µM); against Staphylococcus aureus [9], 2 µg/mL (≈ 3.77 µM).
With `CC(C)C[C@H](N)C(=O)Nc1ccc2c(c1O)C(=O)C1=C(O)[C@]3(O)C(O)=C(C(N)=O)C(=O)[C@@H](N(C)C)C3[C@@H](O)C1[C@H]2C` (some centres not stated), the MIC against Escherichia coli [1] is 4 µg/mL (≈ 6.99 µM); in the assay with Escherichia coli [2] it was 2 µg/mL (≈ 3.49 µM); in the assay with Escherichia coli [3], 1 µg/mL (≈ 1.75 µM); in the assay on Escherichia coli [4], 1 µg/mL (≈ 1.75 µM); in the assay with Staphylococcus aureus [5], 0.5 µg/mL (≈ 0.873 µM); against Escherichia coli [6], 16 µg/mL (≈ 27.9 µM). Also, the MIC in the assay with Staphylococcus aureus [7] was 2 µg/mL (≈ 3.49 µM); in the assay with Staphylococcus aureus [8], 1 µg/mL (≈ 1.75 µM); against Staphylococcus aureus [9], 0.5 µg/mL (≈ 0.873 µM).
Regarding `C[C@H]1c2ccc(NC(=O)[C@@H](N)Cc3ccc(O)cc3)c(O)c2C(=O)C2=C(O)[C@]3(O)C(O)=C(C(N)=O)C(=O)[C@@H](N(C)C)C3[C@@H](O)C21` (some centres not stated), the MIC against Escherichia coli [1] worked out at 16 µg/mL (≈ 25.7 µM); against Escherichia coli [2], 16 µg/mL (≈ 25.7 µM); with Escherichia coli [3] it was 8 µg/mL (≈ 12.8 µM); against Escherichia coli [4], 8 µg/mL (≈ 12.8 µM); against Staphylococcus aureus [5], 1 µg/mL (≈ 1.61 µM); with Escherichia coli [6] it was 32 µg/mL (≈ 51.4 µM). Further, the MIC with Staphylococcus aureus [7] is 32 µg/mL (≈ 51.4 µM); with Staphylococcus aureus [8], 4 µg/mL (≈ 6.42 µM); against Staphylococcus aureus [9], 0.5 µg/mL (≈ 0.803 µM).
Consider `CN(C)CC(=O)Nc1cc(N(C)C)c2c(c1O)C(=O)C1=C(O)[C@]3(O)C(O)=C(C(N)=O)C(=O)[C@@H](N(C)C)[C@@H]3CC1C2` (some centres not stated), for which the MIC is 2 µg/mL (≈ 3.59 µM) in the assay on Escherichia coli [1]; 0.5 µg/mL (≈ 0.897 µM) against Escherichia coli [2]; 0.25 µg/mL (≈ 0.448 µM) against Escherichia coli [3]; 0.25 µg/mL (≈ 0.448 µM) with Escherichia coli [4]; 0.25 µg/mL (≈ 0.448 µM) against Staphylococcus aureus [5]; 2 µg/mL (≈ 3.59 µM) against Escherichia coli [6]. The MIC against Staphylococcus aureus [7] stood at 2 µg/mL (≈ 3.59 µM); in the assay on Staphylococcus aureus [8] it was 0.5 µg/mL (≈ 0.897 µM); against Staphylococcus aureus [9], 0.25 µg/mL (≈ 0.448 µM).
Take `C[C@H]1c2ccc(NC(=O)CN(C)C)c(O)c2C(=O)C2=C(O)[C@]3(O)C(O)=C(C(N)=O)C(=O)[C@@H](N(C)C)C3[C@@H](O)C21` (some centres not stated): the MIC against Escherichia coli [1] was 8 µg/mL (≈ 14.7 µM); with Escherichia coli [2] it was 1 µg/mL (≈ 1.84 µM); with Escherichia coli [3], 0.5 µg/mL (≈ 0.918 µM); against Escherichia coli [4], 0.25 µg/mL (≈ 0.459 µM); in the assay with Staphylococcus aureus [5], 0.25 µg/mL (≈ 0.459 µM); in the assay on Escherichia coli [6] it was 2 µg/mL (≈ 3.67 µM). For the same compound, the MIC worked out at 4 µg/mL (≈ 7.35 µM) in the assay on Staphylococcus aureus [7], 0.5 µg/mL (≈ 0.918 µM) in the assay on Staphylococcus aureus [8] and 0.12 µg/mL (≈ 0.22 µM) in the assay with Staphylococcus aureus [9].
`CN(C)CC(=O)Nc1ccc2c(c1O)C(=O)C1=C(O)[C@]3(O)C(O)=C(C(N)=O)C(=O)[C@@H](N(C)C)[C@@H]3CC1C2` (some centres not stated): the MIC against Escherichia coli [1] came to 2 µg/mL (≈ 3.89 µM); in the assay with Escherichia coli [2] it was 1 µg/mL (≈ 1.94 µM); with Escherichia coli [3], 0.25 µg/mL (≈ 0.486 µM); in the assay on Escherichia coli [4], 0.25 µg/mL (≈ 0.486 µM); against Staphylococcus aureus [5], 0.12 µg/mL (≈ 0.233 µM); in the assay on Escherichia coli [6], 2 µg/mL (≈ 3.89 µM). The MIC was 1 µg/mL (≈ 1.94 µM) in the assay on Staphylococcus aureus [7], 0.25 µg/mL (≈ 0.486 µM) against Staphylococcus aureus [8] and 0.12 µg/mL (≈ 0.233 µM) in the assay on Staphylococcus aureus [9].
As to `C[C@H]1c2ccc(NC(=O)CNC(C)(C)C)c(O)c2C(=O)C2=C(O)[C@]3(O)C(O)=C(C(N)=O)C(=O)[C@@H](N(C)C)C3[C@@H](O)C21` (some centres not stated), the MIC in the assay on Escherichia coli [1] was 1 µg/mL (≈ 1.75 µM); against Escherichia coli [2], 1 µg/mL (≈ 1.75 µM); against Escherichia coli [3], 0.5 µg/mL (≈ 0.873 µM); against Escherichia coli [4], 0.5 µg/mL (≈ 0.873 µM); against Staphylococcus aureus [5], 0.5 µg/mL (≈ 0.873 µM); against Escherichia coli [6], 1 µg/mL (≈ 1.75 µM). For the same compound, the MIC stood at 2 µg/mL (≈ 3.49 µM) in the assay on Staphylococcus aureus [7], 1 µg/mL (≈ 1.75 µM) against Staphylococcus aureus [8] and 0.25 µg/mL (≈ 0.437 µM) in the assay on Staphylococcus aureus [9].
With `CCN(CC)CC(=O)Nc1ccc2c(c1O)C(=O)C1=C(O)[C@]3(O)C(O)=C(C(N)=O)C(=O)[C@@H](N(C)C)C3[C@@H](O)C1[C@H]2C` (some centres not stated), the MIC against Escherichia coli [1] was 2 µg/mL (≈ 3.49 µM); in the assay on Escherichia coli [2] it was 1 µg/mL (≈ 1.75 µM); with Escherichia coli [3], 0.5 µg/mL (≈ 0.873 µM); in the assay on Escherichia coli [4] it was 0.5 µg/mL (≈ 0.873 µM); in the assay with Staphylococcus aureus [5] it was 0.25 µg/mL (≈ 0.437 µM); against Escherichia coli [6] it was 4 µg/mL (≈ 6.99 µM). Moreover, the MIC was determined as 1 µg/mL (≈ 1.75 µM) in the assay on Staphylococcus aureus [7], 2 µg/mL (≈ 3.49 µM) against Staphylococcus aureus [8] and 0.12 µg/mL (≈ 0.21 µM) against Staphylococcus aureus [9].
